# Bioassay records from PubChem BioAssay.
# Only some compounds are listed: those with a hit (about 3% of all), similar ones and a draw of the others.
# TRPC4 act: opens the mouse TRPC4 cation channel; B-score at 10 µM; Q9QUQ5; HEK293 TRPC4beta/mu-opioid, Fluo4 calcium fluorescence; stronger effect = higher value; 0.49% of 310,000 active;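 active means B-score above 5 SD of library B-scores, and initial fluorescence ratio not above library mean plus 5 SD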;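 further: positive B-score marks a calcium rise read as TRPC4 activation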
#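 Assay system: HEK293 stable line with TRPC4beta plus mu-opioid receptor. Times: dye 45 min RT, read 110 s. Measured by: kinetic Fluo4 calcium fluorescence. Measure: B score of integrated ratio. Controls: assay buffer as low control, maximal DAMGO as high control.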
# Kir21 inh: Kir2.1 (mouse) channel inhibition; P35561; HEK293-Kir2.1, FluxOR thallium flux fluorescence; stronger effect = lower value; B-score at 10 µM; 0.85% of 310,000 active; AID 1672;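 active means fluorescence ratio B-score at or below minus 3 SD of library scores, with starting-brightness B-score within 2 SD, cut at about -4.2 in these data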;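 further: channel flux triggered by added potassium and thallium sulfate stimulus; B-score of peak minus minimum fluorescence over baseline after thallium stimulus; more negative B-score means stronger Kir2.1 block with less thallium influx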
# Target sequence (P35561 whole entry, looked up): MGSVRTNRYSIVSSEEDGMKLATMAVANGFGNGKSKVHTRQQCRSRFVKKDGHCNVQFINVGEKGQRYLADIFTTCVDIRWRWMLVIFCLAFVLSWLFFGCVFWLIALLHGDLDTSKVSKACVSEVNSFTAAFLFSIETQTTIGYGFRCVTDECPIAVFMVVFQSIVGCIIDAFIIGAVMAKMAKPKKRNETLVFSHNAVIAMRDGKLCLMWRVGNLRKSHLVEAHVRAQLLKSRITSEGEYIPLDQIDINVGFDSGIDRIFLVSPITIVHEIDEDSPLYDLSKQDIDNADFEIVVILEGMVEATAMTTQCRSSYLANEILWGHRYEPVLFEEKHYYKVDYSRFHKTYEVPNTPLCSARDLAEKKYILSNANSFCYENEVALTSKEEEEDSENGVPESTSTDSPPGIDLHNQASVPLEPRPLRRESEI
# TRPC4 PAM: TRPC4 (mouse) allosteric potentiation; 0.42% of 310,000 active; HEK293 TRPC4beta/mu-opioid, DAMGO EC20, Fluo-4 Ca2+ flux; stronger effect = higher value; AID 2227; B-score at 10 µM;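 active means B-score of calcium response area above 5 SD of library B-scores, with initial fluorescence ratio within 5 SD of library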;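 further: B-score of integrated fluorescence ratio over time as area under calcium response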
# TRPC4 inh: blocks the mouse TRPC4 cation channel | Q9QUQ5 | HEK293 TRPC4beta/mu-opioid, DAMGO-evoked Fluo4 calcium flux; stronger effect = lower value | B-score at 10 µM | 0.39% of 300,000 active | AID 2247;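 active means B-score over 3 SD under the library average, no early fluorescence shift, positive overall ratio signal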
#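 Material: HEK293 cells with stable TRPC4beta plus mu-opioid receptor expression; probe or stimulus: DAMGO in two steps, submaximal then maximal; technique: Fluo4 calcium fluorescence by kinetic imaging, 5 s 1 Hz baseline; measure: integrated fluorescence ratio relative to baseline, converted to per-well B score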
# TRPC6 inhibitor: inhibitors of mouse TRPC6 channel. Q61143. 1.1% of 310,000 active. AID 2553. HEK293-TRPC6, membrane potential dye, ACh-evoked depolarization; stronger effect = lower value. B-score at 10 µM;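 active means B-score under library mean minus 3 SD, initial fluorescence not abnormally high, positive integrated signal ratio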;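 further: B-score derived from integrated fluorescence ratio over the kinetic read; more negative B-score means stronger inhibition of depolarization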
# TRPC6 act: activates the mouse TRPC6 cation channel | B-score at 10 µM | HEK293-TRPC6 membrane potential dye fluorescence; stronger effect = higher value | AID 2550 | 0.13% of 310,000 active;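 active means B-score of the integrated fluorescence ratio above library mean plus 3 SD, and starting fluorescence ratio within library mean plus 5 SD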;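 further: higher score means more depolarization so channel activation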
# Starred values were filed as active, the others as inactive; i = inactive.
SMILES,TRPC4 act,Kir21 inh,TRPC4 PAM,TRPC4 inh,TRPC6 inhibitor,TRPC6 act
COc1ccc(OC)c(-c2csc(N(CC3CCCO3)C(=O)C3CCCCC3)n2)c1 (stereo unspecified),i,0.31,i,i,i,i
Fc1ccc(-n2cc(CNCCc3ccncc3)c(-c3ccccc3Cl)n2)cc1,i,-1.3,i,-6*,i,i
Cc1cccc(OCCCc2c(C)n[nH]c2C)c1,i,-1.1,i,-6*,i,i
CCCCNC(=O)CCn1nc(-c2ccccc2)ccc1=O,i,0.2,i,i,i,i
COc1cccc(CN(C)CC(=O)Nc2sc3c(c2C#N)CCC3)c1OC,i,0.24,i,i,i,i
COc1ccc(OC)c(-c2csc(NC(=O)C3=COCCO3)n2)c1,i,3.1,i,i,i,i
CCOc1ccc(C(=O)c2cnc3ccccc3c2N2CCN(CC)CC2)cc1,i,-1.1,i,-5*,i,i
CC(C)Oc1ccc(S(=O)(=O)N2CCOCC2)cc1NC(=O)c1cc([N+](=O)[O-])ccc1N1CCOCC1,i,0.62,i,i,i,i
O=C(c1ccc2c(c1)OCCO2)N1CCN(c2ncc(C(F)(F)F)cc2Cl)CC1,49*,1.4,i,i,i,i
Cc1nc(Cl)c(N=Cc2cccc([N+](=O)[O-])c2)c(Cl)n1,i,-1.1,i,i,i,i
O=c1ccc(-c2nc3cc(Cl)ccc3n2Cc2ccccc2)c[nH]1,i,-0.02,10*,i,i,i
Cc1nn(-c2cc(C(F)(F)F)ccc2Cl)c2nc(C(F)(F)F)[nH]c(=O)c12,i,-1.7,i,i,i,i
C=CCNC(=O)c1scc2c1CCCC2,i,0.09,i,i,i,i
COc1cc(C(=O)N(CCN(C)C)CC2CCCN(Cc3ccccc3F)C2)ccc1C (stereo unspecified),i,0.04,i,i,i,i
COc1ccc(CCN(C)C(=O)CN2C(=O)NC3(CCCCC3C)C2=O)cc1OC (stereo unspecified),i,0.12,i,i,i,i
CCN1CCN(CCNC(=O)c2ccc(/C=C3/Sc4ccccc4N(Cc4ccccc4C)C3=O)cc2)CC1,i,-5.6*,i,i,i,i
COC(=O)CCC(=O)Nc1ccc(S(=O)(=O)Nc2nc(C)cc(C)n2)cc1,i,0.03,i,i,i,i
COc1ccccc1C(CCN(Cc1cccs1)C(C)=O)c1ccco1 (stereo unspecified),i,-2.3,i,i,i,i
CC(=O)N1CCCC(C(=O)c2ccc3c4c(cccc24)CC3)C1 (stereo unspecified),i,0.98,i,i,i,i
CCOc1ccccc1NC(=O)C(NCC1CCCCC1)c1ccccc1 (stereo unspecified),i,2.9,i,i,i,i
Fc1ccc(-[n+]2nc(Nc3ccccc3)sc2-c2c(Cl)cccc2Cl)cc1,55*,-2,i,i,i,i
O=C(CSc1ccccn1)N1CCN(c2ncc(C(F)(F)F)cc2Cl)CC1,49*,3,i,i,i,i
CNCCCCOc1ccccc1-c1ccccc1,52*,-6.4*,i,i,i,i
COCCNC(=O)CN1C(=O)COc2ccc(S(=O)(=O)N3CC(C)CC(C)C3)cc21 (stereo unspecified),i,-0.19,i,i,i,i
COc1ccc(/C=C(/C(=O)c2cccs2)N2C=CC=CC2=C(C#N)C#N)cc1,i,-3.6,i,i,i,i
SMILES,TRPC4 act,Kir21 inh,TRPC4 PAM,TRPC4 inh,TRPC6 inhibitor,TRPC6 act
CCOc1ccc(OCCOCCN2CCc3ccccc3C2)cc1,i,-4.2*,i,i,i,i
O=c1c2ccccc2nc(-c2ccc(Cl)c(Cl)c2)n1O,i,0.59,i,i,i,i
O=C(NCCCN1CCN(c2ccccc2)CC1)Nc1ccccc1C(F)(F)F,i,-1.4,i,-6*,i,i
C(=C\c1ccccc1)/CSc1nnc(-c2ccccc2)n1Cc1ccco1,i,-5.4*,i,i,i,i
COc1ccc(C(CNC(=O)c2cc(SC)ccc2Cl)N(C)C)cc1 (stereo unspecified),118*,-0.85,i,i,i,i
COc1cccc(OC)c1OCCCCN1CCC(Cc2ccccc2)CC1,i,0.18,i,i,i,i
COCc1cc(C)nc(Sc2nc3c(c(=O)n(C)c(=O)n3C)n2C)c1C#N,i,-0.79,i,i,i,i
O=[N+]([O-])c1cccc(NC(=S)N2CCc3ccccc32)c1,i,-0.38,i,i,i,i
CCN(CC)S(=O)(=O)c1ccc(N2CCCC2)c(NC(=O)Cc2c(F)cccc2Cl)c1,i,0.21,i,i,i,i
CCn1c(SCCOc2ccc(Cl)cc2)nnc1-c1cccs1,i,-5.8*,i,i,i,i
Cc1csc2c(N3CCN(S(=O)(=O)c4ccc(Cl)cc4)CC3)ncnc12,i,0.24,10*,i,i,i
COc1ccc(C(c2nnnn2C2CCCC2)N2CCN(c3ccccc3)CC2)cc1 (stereo unspecified),i,-0.63,i,-6*,i,i
COc1cccc(CC(=O)Nc2ccc(S(=O)(=O)Nc3nc(C)cc(C)n3)cc2)c1,i,2.1,i,i,i,i
CC1CCCCN1CCCNC(=O)c1ccc(N2CCCC2=O)cc1 (stereo unspecified),i,0.25,i,i,i,i
Cc1cc(N2CCCCC2)nc(NCc2ccccc2)n1,47*,-6.7*,12*,i,i,i
Cc1nc(CS(=O)(=O)c2ccc(Cl)cc2)cc(Sc2ccc(Cl)cc2)n1,i,-4.8*,i,i,i,i
CCC(CC)c1ncc[nH]1,i,-1.5,i,i,i,i
Cc1nc(Nc2ccccc2)sc1C(=O)c1ccc(F)cc1,i,-0.42,11*,i,i,i
O=C(/C=C/c1ccccc1Cl)N(c1ccccn1)C1CCCCC1,i,-0.14,16*,i,i,i
Cc1ccc(S(=O)(=O)NCCC(=O)NCC(c2ccco2)N2CCCCC2)cc1C (stereo unspecified),72*,1,i,-6*,i,i
O=S(=O)(c1cnc[nH]1)N1CCN(C(c2ccc(F)cc2)c2ccc(F)cc2)CC1,i,-1.1,i,i,i,i
